# Test results reported in ChEMBL document CHEMBL2396579, “Synthesis and in vitro photocytotoxicity of coumarin derivatives for one- and two-photon excited photodynamic therapy” (J Med Chem, 2013).
# The source made the active and inactive calls. The rule behind the calls is not given here.
# How the values were obtained:
# [1] = Drug uptake in human HepG2 cell mitochondria at 10 uM after 4 hrs by confocal laser scanning microscopy; type: ADME; conditions: hepg2, 4 h
# [2] = system: HepG2; assay: Cellular uptake in human HepG2 cells at 20 uM after 4 hrs by fluorescence spectrophotometry; type: ADME, cell-based; conditions: hepg2, 4 h
# Method in brief: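 HepG2 cells were incubated with 20 μM photosensitizer for different times and intracellular concentration was measured at each time point. Mean ± SD, three replicates.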
# [3] = system: HepG2; assay: Intracellular ROS generation in human HepG2 cells at 20 uM after 4 hrs by DCFH-DA-based fluorescence analysis; type: functional, cell-based
# Method in brief: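 Intracellular ROS in HepG2 cells was detected with the probe 2,7-dichlorodihydrofluorescein diacetate (DCFH-DA), which ROS convert to fluorescent 2,7-dichlorofluorescein.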
# [4] = system: HepG2; assay: Photocytotoxicity against human HepG2 cells assessed as cell viability at 20 uM incubated for 4 hrs prior to 630 mW laser irradiation for 10 mins followed by 24 hrs incubation in dark by CCK-8 assay; type: functional; conditions: for viability at 20 µM: HepG2, light or radiation study, read-out: Activity
# Method in brief: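 HepG2 cells were incubated with 20 μM photosensitizer for 4 h and split into two equal series. One series received 800 nm femtosecond laser light (1.64 W cm−2, 1 kHz, 130 fs) for 10 min; the other stayed dark as control. Both were held 24 h in the dark before viability was read. Photosensitizer-free cells were also irradiated. Mean ± SD, three replicates.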
# [5] = system: HepG2; assay: Photocytotoxicity against human HepG2 cells assessed as growth inhibition incubated for 4 hrs in dark prior to 20 mW cm'-2 laser irradiation for 20 mins followed by 24 hrs incubation in dark by CCK8 assay; type: functional, cell-based; conditions: HepG2, light or radiation study
# Method in brief: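 HepG2 cells were loaded with photosensitizer for 4 h and then irradiated with a 532 nm laser for 20 min at 20 mW cm−2. They were kept in the dark for 24 h before the viability test. IC50 is the concentration giving 50% growth inhibition.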
# [6] = system: HepG2; assay: Dark cytotoxicity against human HepG2 cells after 24 hrs by CCK-8 assay; type: cell-based; conditions: HepG2, 24 h
# Method in brief: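 HepG2 cells exposed to a range of photosensitizer concentrations (tested up to 50 μM) for 24 h without light before the viability test. IC50 is the concentration giving 50% growth inhibition.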
# [7] = Solubility of the compound in PBS buffer at pH 7.4; type: physicochemical
# [8] = Octanol-water partition coefficient, log P of the compound; type: physicochemical
Structure (SMILES),Drug uptake [1],Drug uptake [2],solubility [7],logP [8],Activity [3],Activity [4],IC50 [5],IC50 [6],viability at 20 µM [4]
COCCOCCOCCOCCN(CCOCCOCCOCCOC)c1ccc(/C=C/C(=O)c2cc3ccc(OCCOCCOCCOC)cc3oc2=O)cc1,Not Active,Active,> 10000 µg/mL,0.3,Active,inactive,> 50 µM,> 50 µM,–
CCN(CC)c1ccc(/C=C/C(=O)c2cc3ccc(OCCOCCOCCOC)cc3oc2=O)cc1,Active,Active,1.1 µg/mL,3,Active,–,8.1 µM,> 50 µM,70%
CCN(CC)c1ccc2cc(C(=O)/C=C/c3ccc(N(C)CCOCCOCCOCCOC)cc3)c(=O)oc2c1,Active,Active,26 µg/mL,3.4,Active,–,3.9 µM,> 50 µM,20%

# Second part, led by results:
Drug uptake [1],Drug uptake [2],solubility [7],logP [8],Structure (SMILES),Activity [3],Activity [4],IC50 [5],IC50 [6],viability at 20 µM [4]
Not Active,Active,700 µg/mL,1.4,COCCOCCOCCOCCN(C)c1ccc(/C=C/C(=O)c2cc3ccc(OCCOCCOCCOC)cc3oc2=O)cc1,Active,inactive,> 50 µM,> 50 µM,–
Active,Active,750 µg/mL,2.2,CCN(CC)c1ccc2cc(C(=O)/C=C/c3ccc(N(CCOCCOCCOCCOC)CCOCCOCCOCCOC)cc3)c(=O)oc2c1,Active,–,4.6 µM,> 50 µM,30%
